Source: ChEMBL document CHEMBL1155541, “Discovery of 6-chloro-2-trifluoromethyl-7-aryl-7H-imidazo[1,2-a]imidazol-3-ylmethylamines, a novel class of corticotropin-releasing factor receptor type 1 (CRF1R) antagonists” (Bioorg Med Chem Lett, 2010)
Calls of active or inactive are those of the source. The rule behind the calls is not given here.

Tests used:
[1] = biological target: T1, Corticotropin-releasing factor receptor 1 (Homo sapiens, UniProt P34998); test: Displacement of [125I] Tyr-o-CRF from human […] expressed in human IMR-32 cells after 100 mins; assay type: cell-based
T1 sequence (P34998 whole entry): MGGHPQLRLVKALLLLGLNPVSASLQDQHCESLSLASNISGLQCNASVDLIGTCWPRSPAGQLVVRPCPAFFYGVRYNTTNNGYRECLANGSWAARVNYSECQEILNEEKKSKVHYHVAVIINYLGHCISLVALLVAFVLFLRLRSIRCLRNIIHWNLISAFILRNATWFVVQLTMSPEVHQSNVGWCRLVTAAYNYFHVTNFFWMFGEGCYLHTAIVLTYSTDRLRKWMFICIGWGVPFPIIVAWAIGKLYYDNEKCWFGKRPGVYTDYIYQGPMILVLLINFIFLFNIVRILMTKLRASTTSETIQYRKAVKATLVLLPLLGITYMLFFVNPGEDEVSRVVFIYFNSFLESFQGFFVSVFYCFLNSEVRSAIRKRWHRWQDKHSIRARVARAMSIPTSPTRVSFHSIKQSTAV
Procedure, shortened: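 Membranes from transformed IMR-32 cells incubated with 100 pM [125I]Tyr-o-CRF and increasing test-compound concentrations, 100 min, 25 °C. Buffer: 50 mM Tris pH 7.2, 10 mM MgCl2, 0.5% BSA, 0.005% Triton X-100, aprotinin, leupeptin. Stopped with ice-cold 50 mM Tris pH 7.4, 0.2% BSA. Nonspecific binding defined with o-CRF. Values given as Ki.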

[2] = biological target: T2, Corticotropin-releasing factor receptor 1 (Homo sapiens) (UniProt P34998); test: Antagonist activity at human CRF1 receptor expressed in human IMR-32 cells assessed as inhibition of CRF-stimulated cAMP production; assay type: functional, cell-based
T2 sequence (whole entry): T1 sequence (P34998 whole entry)

| Compound | Ki [1] | Activity [2] |
| --- | --- | --- |
| Cc1cc(C)c(-n2c(Cl)cn3c(CN(CCC(F)(F)F)Cc4cccc(F)c4)c(C(F)(F)F)nc23)c(C)c1 | 49 nM | Active |
| Cc1cc(C)c(-n2c(Cl)cn3c(CN(CC4CC4)CC(F)(F)F)c(C(F)(F)F)nc23)c(C)c1 | 5.2 nM | Active |
| CCCN(Cc1ccc(Cl)cc1)Cc1c(C(F)(F)F)nc2n(-c3c(C)cc(C)cc3C)c(Cl)cn12 | 28 nM | Active |
| Cc1cc(C)c(-n2c(Cl)cn3c(CN4CCCC4Cc4ccccc4)c(C(F)(F)F)nc23)c(C)c1 (stereo not given) | 190 nM | Active |
| CCCN(Cc1c(C(F)(F)F)nc2n(-c3ccc(C)cc3OC)c(Cl)cn12)CC1CC1 | 13 nM | Active |
| Cc1cc(C)c(-n2c(Cl)cn3c(CN(C)CCc4ccccc4)c(C(F)(F)F)nc23)c(C)c1 | 150 nM | Active |
| CCCN(CCC1CC1)Cc1c(C(F)(F)F)nc2n(-c3c(C)cc(C)cc3C)c(Cl)cn12 | 53 nM | Active |
| Cc1cc(C)c(-n2c(Cl)cn3c(CN(CCC(F)(F)F)Cc4ccccc4)c(C(F)(F)F)nc23)c(C)c1 | 43 nM | Active |
| CCCN(Cc1c(C(F)(F)F)nc2n(-c3c(C)cc(C)cc3C)c(Cl)cn12)CC1CC1 | 9.1 nM | Active |
| Cc1cc(C)c(-n2c(Cl)cn3c(CN4CCCCC4)c(C(F)(F)F)nc23)c(C)c1 | 1200 nM | Active |
| CCCCN(C)Cc1c(C(F)(F)F)nc2n(-c3c(C)cc(C)cc3C)c(Cl)cn12 | 310 nM | Active |
| CCCN(Cc1cccc(F)c1)Cc1c(C(F)(F)F)nc2n(-c3c(C)cc(C)cc3C)c(Cl)cn12 | 260 nM | Active |
| C=CCN(CCC)Cc1c(C(F)(F)F)nc2n(-c3c(C)cc(C)cc3C)c(Cl)cn12 | 4.5 nM | Active |
| CCN(Cc1ccccc1C)Cc1c(C(F)(F)F)nc2n(-c3c(C)cc(C)cc3C)c(Cl)cn12 | 4800 nM | Active |
| CCN(Cc1ccccc1)Cc1c(C(F)(F)F)nc2n(-c3c(C)cc(C)cc3C)c(Cl)cn12 | 350 nM | Active |
| CCCN(Cc1c(C(F)(F)F)nc2n(-c3c(C)cc(C)cc3C)ccn12)CC1CC1 | 470 nM | Active |
| Cc1cc(C)c(-n2c(Cl)cn3c(CN4CC=CCC4)c(C(F)(F)F)nc23)c(C)c1 | 760 nM | Active |
| Cc1cc(C)c(-n2c(Cl)cn3c(CN4CCC(C)CC4)c(C(F)(F)F)nc23)c(C)c1 | 3200 nM | Active |
| CCCN(CC1CC1)C(=O)c1c(C)nc2n(-c3c(C)cc(C)cc3C)c(Cl)cn12 | 61 nM | Active |
| Cc1cc(C)c(-n2c(Cl)cn3c(CN(CCC4CC4)CC(F)(F)F)c(C(F)(F)F)nc23)c(C)c1 | 6.3 nM | Active |

| Compound | Ki [1] | Activity [2] |
| --- | --- | --- |
| Cc1cc(C)c(-n2c(Cl)cn3c(CN(CC4CCC4)CC(F)(F)F)c(C(F)(F)F)nc23)c(C)c1 | 13 nM | Active |
| CCCCN(CC)Cc1c(C(F)(F)F)nc2n(-c3c(C)cc(C)cc3C)c(Cl)cn12 | 78 nM | Active |
| Cc1cc(C)c(-n2c(Cl)cn3c(CN(CCC(F)(F)F)Cc4ccc(F)cc4)c(C(F)(F)F)nc23)c(C)c1 | 34 nM | Active |
| Cc1cc(C)c(-n2c(Cl)cn3c(CN(CCc4ccccc4)CC(F)(F)F)c(C(F)(F)F)nc23)c(C)c1 | 350 nM | Active |
| CCN(Cc1c(C(F)(F)F)nc2n(-c3c(C)cc(C)cc3C)c(Cl)cn12)CC1CC1 | 9 nM | Active |
| CCCCN(Cc1ccccc1)Cc1c(C(F)(F)F)nc2n(-c3c(C)cc(C)cc3C)c(Cl)cn12 | 130 nM | Active |
| CCCN(CCOC)Cc1c(C(F)(F)F)nc2n(-c3c(C)cc(C)cc3C)c(Cl)cn12 | 32 nM | Active |
| Cc1cc(C)c(-n2c(Cl)cn3c(CN4CCCC(C)C4)c(C(F)(F)F)nc23)c(C)c1 (stereo not given) | 5800 nM | Active |
| CCCN(Cc1c(C(F)(F)F)nc2n(-c3c(C)cc(C)cc3Cl)c(Cl)cn12)CC1CC1 | 4.2 nM | Active |
| Cc1cc(C)c(-n2c(Cl)cn3c(CN4CCOCC4)c(C(F)(F)F)nc23)c(C)c1 | 1700 nM | Active |
| CCCN(Cc1ccc(F)cc1)Cc1c(C(F)(F)F)nc2n(-c3c(C)cc(C)cc3C)c(Cl)cn12 | 350 nM | Active |
| CCN(Cc1c(C(F)(F)F)nc2n(-c3c(C)cc(C)cc3C)c(Cl)cn12)CC1CCC1 | 16 nM | Active |
| Cc1cc(C)c(-n2c(Cl)cn3c(CN4CCC(c5ccccc5)C4)c(C(F)(F)F)nc23)c(C)c1 (stereo not given) | 610 nM | Active |
| Cc1cc(C)c(-n2c(Cl)cn3c(CN(C)Cc4ccccc4)c(C(F)(F)F)nc23)c(C)c1 | 160 nM | Active |
| Cc1cc(C)c(-n2c(Cl)cn3c(CN(CCc4ccccc4)CCC(F)(F)F)c(C(F)(F)F)nc23)c(C)c1 | 1900 nM | Active |
| Cc1cc(C)c(-n2c(Cl)cn3c(CN(CCC(F)(F)F)Cc4ccc(Cl)cc4)c(C(F)(F)F)nc23)c(C)c1 | 12 nM | Active |
| CCN(CCC1CC1)Cc1c(C(F)(F)F)nc2n(-c3c(C)cc(C)cc3C)c(Cl)cn12 | 13 nM | Active |
| Cc1cc(C)c(-n2c(Cl)cn3c(CN4CCCC4c4ccccc4)c(C(F)(F)F)nc23)c(C)c1 (stereo not given) | > 7000 nM | Active |
| CCCN(CCC)Cc1c(C(F)(F)F)nc2n(-c3c(C)cc(C)cc3C)c(Cl)cn12 | 69 nM | Active |
| CCCN(Cc1c(C(F)(F)F)nc2n(-c3c(C)cc(C)cc3C)c(Cl)cn12)CC(F)(F)F | 8.3 nM | Active |

| Compound | Ki [1] | Activity [2] |
| --- | --- | --- |
| CCCN(Cc1ccccc1)Cc1c(C(F)(F)F)nc2n(-c3c(C)cc(C)cc3C)c(Cl)cn12 | 170 nM | Active |
| CCCN(CCc1ccccc1)Cc1c(C(F)(F)F)nc2n(-c3c(C)cc(C)cc3C)c(Cl)cn12 | 21 nM | Active |
| CCN(Cc1ccc(Cl)c(Cl)c1)Cc1c(C(F)(F)F)nc2n(-c3c(C)cc(C)cc3C)c(Cl)cn12 | 580 nM | Active |
| C=CCN(CC=C)Cc1c(C(F)(F)F)nc2n(-c3c(C)cc(C)cc3C)c(Cl)cn12 | 13 nM | Active |
| Cc1cc(C)c(-n2c(Cl)cn3c(CN4CCSCC4)c(C(F)(F)F)nc23)c(C)c1 | 920 nM | Active |
| CCCN(Cc1c(C(F)(F)F)nc2n(-c3c(C)cc(C)cc3C)c(Cl)cn12)CC(F)(F)C(F)(F)F | 440 nM | Active |
| Cc1cc(C)c(-n2c(Cl)cn3c(CN(CCC(F)(F)F)CC4CC4)c(C(F)(F)F)nc23)c(C)c1 | 16 nM | Active |
| Cc1cc(C)c(-n2c(Cl)cn3c(CN(C)CCc4ccccn4)c(C(F)(F)F)nc23)c(C)c1 | 4300 nM | Active |
| Cc1cc(C)c(-n2c(Cl)cn3c(CN(CCC4CC4)CCC(F)(F)F)c(C(F)(F)F)nc23)c(C)c1 | 110 nM | Active |
| CCCN(CCC(F)(F)F)Cc1c(C(F)(F)F)nc2n(-c3c(C)cc(C)cc3C)c(Cl)cn12 | 12 nM | Active |
| Cc1cc(C)c(-n2c(Cl)cn3c(CN(C)Cc4ccco4)c(C(F)(F)F)nc23)c(C)c1 | 180 nM | Active |
| CCCN(Cc1ccc([N+](=O)[O-])cc1)Cc1c(C(F)(F)F)nc2n(-c3c(C)cc(C)cc3C)c(Cl)cn12 | 150 nM | Active |
| Cc1cc(C)c(-n2c(Cl)cn3c(CN(Cc4ccc(F)cc4)CC(F)(F)F)c(C(F)(F)F)nc23)c(C)c1 | 160 nM | Active |
| Cc1cc(C)c(-n2c(Cl)cn3c(CN(C)CCc4cccnc4)c(C(F)(F)F)nc23)c(C)c1 | 1900 nM | Active |
| Cc1cc(C)c(-n2c(Cl)cn3c(CN4CCCCC4C)c(C(F)(F)F)nc23)c(C)c1 (stereo not given) | 1600 nM | Active |
| CCN(CCc1ccccc1)Cc1c(C(F)(F)F)nc2n(-c3c(C)cc(C)cc3C)c(Cl)cn12 | 6 nM | Active |
| Cc1cc(C)c(-n2c(Cl)cn3c(CN(C)CCc4ccncc4)c(C(F)(F)F)nc23)c(C)c1 | 7600 nM | Active |
| C=C(C)CN(CC)Cc1c(C(F)(F)F)nc2n(-c3c(C)cc(C)cc3C)c(Cl)cn12 | 67 nM | Active |
| CCCN(CC1CC1)C(=O)c1c(C(F)(F)F)nc2n(-c3c(C)cc(C)cc3C)c(Cl)cn12 | 33 nM | Active |
| CCCN(Cc1c(C(F)(F)F)nc2n(-c3c(C)cc(C)cc3C)c(Cl)cn12)CC1CCC1 | 5.3 nM | Active |
